Measured values as given in ChEMBL document CHEMBL1221207, “Expanding the promiscuity of a natural-product glycosyltransferase by directed evolution” (Nat Chem Biol, 2007).
Residue numbers refer to the chain shown, from its start.

Legend:
[1] = tested on: T1, Oleandomycin glycosyltransferase (Streptomyces antibioticus), Q53685 [P67T,S132F,A242V]; assay: Activity of Streptomyces antibioticus OleD P67T/S132F/A242V mutant assessed as conversion rate of compound to produce glucoside 3 using NDP sugar donor UDP-4-amino-glucose after 3 hrs by HPLC
T1 sequence (whole entry): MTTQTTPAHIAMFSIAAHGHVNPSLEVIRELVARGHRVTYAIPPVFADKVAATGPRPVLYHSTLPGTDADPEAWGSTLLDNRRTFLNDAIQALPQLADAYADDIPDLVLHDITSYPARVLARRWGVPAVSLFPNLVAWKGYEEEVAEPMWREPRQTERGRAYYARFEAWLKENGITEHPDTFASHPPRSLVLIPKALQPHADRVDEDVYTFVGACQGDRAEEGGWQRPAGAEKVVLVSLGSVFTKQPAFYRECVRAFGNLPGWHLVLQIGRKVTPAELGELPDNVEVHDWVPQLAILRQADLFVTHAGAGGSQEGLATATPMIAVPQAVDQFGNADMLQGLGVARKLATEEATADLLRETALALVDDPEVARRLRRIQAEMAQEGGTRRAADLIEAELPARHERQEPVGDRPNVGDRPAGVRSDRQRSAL
Method in brief: (§1)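 End-point donor-specificity assay with purified OleD enzyme. Percentage conversion was read after 3 h. Quenched reactions were run by reverse-phase C18 HPLC with a 10–90% CH3CN gradient in 0.1% formic acid/H2O over 20 min at 1 ml min–1, with detection at 254 nm. Products were identified by LC-MS, by comparison to standards where available, and by fluorescence.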

[2] = tested on: T1, Oleandomycin glycosyltransferase (Streptomyces antibioticus), Q53685 [P67T,S132F,A242V]; assay: Activity of Streptomyces antibioticus OleD P67T/S132F/A242V mutant assessed as conversion rate of compound to produce glucoside 3 using NDP sugar donor-UDP-3-deoxy-glucose after 3 hrs by HPLC; method in brief: as §1
[3] = tested on: T2, Oleandomycin glycosyltransferase (Streptomyces antibioticus), Q53685 [A242V]; assay: Activity of Streptomyces antibioticus OleD A242V mutant assessed as conversion rate of compound to produce glucoside 3 using NDP sugar donor UDP-glucose after 3 hrs by HPLC; method in brief: as §1
T2 sequence (whole entry): T1 sequence (whole entry) with T67P, F132S

Cc1cc(=O)oc2cc(O)ccc12
Activity [1]: 13% | Activity [2]: 8% | Activity [3]: 38%
